Measurements as given in ChEMBL document CHEMBL4334458, “Design, synthesis and antibacterial evaluation of novel 15-membered 11a-azahomoclarithromycin derivatives with the 1, 2, 3-triazole side chain” (Eur J Med Chem, 2019).
Converted amounts (≈) assume the structure as drawn.

How the values were obtained:
Type in all cases: functional
Streptococcus pneumoniae [1] = assay: Antibacterial activity against erythromycin-resistant Streptococcus pneumoniae AB11 expressing the ermB and mefA incubated for 24 hrs by broth dilution method
Streptococcus pneumoniae [2] = assay: Antibacterial activity against erythromycin-resistant Streptococcus pneumoniae B1 expressing the ermB incubated for 24 hrs by broth dilution method
Streptococcus pyogenes [3] = assay: Antibacterial activity against erythromycin-susceptible Streptococcus pyogenes 1 clinical isolate incubated for 24 hrs by broth dilution method
Method in brief: (§1)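 CLSI broth microdilution in cation-adjusted Mueller-Hinton broth. Twofold dilutions spanned 0.25–128 or 0.5–256 µg/mL, with CAM and AZM as controls. Log-phase bacteria were added and incubated 24 h at 37 °C. MIC was read by turbidity as the concentration of the last clear well.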

Staphylococcus aureus [4] = assay: Antibacterial activity against methicillin-resistant Staphylococcus aureus ATCC 43300 incubated for 24 hrs by broth dilution method; details: ATCC 43300, 24 h
Bacillus subtilis = assay: Antibacterial activity against penicillin-susceptible Bacillus subtilis ATCC 9372 incubated for 24 hrs by broth dilution method; details: ATCC 9372, 24 h; method in brief: as §1
Staphylococcus aureus [5] = assay: Antibacterial activity against erythromycin-susceptible Staphylococcus aureus ATCC 25923 incubated for 24 hrs by broth dilution method; details: ATCC 25923, 24 h; method in brief: as §1
Escherichia coli = assay: Antibacterial activity against penicillin-susceptible Escherichia coli ATCC 25922 incubated for 24 hrs by broth dilution method; details: ATCC 25922, 24 h; method in brief: as §1
Pseudomonas aeruginosa = assay: Antibacterial activity against penicillin-susceptible Pseudomonas aeruginosa ATCC 27853 incubated for 24 hrs by broth dilution method; details: ATCC 27853, 24 h; method in brief: as §1
Staphylococcus aureus [6] = assay: Antibacterial activity against penicillin-resistant Staphylococcus aureus ATCC 31007 incubated for 24 hrs by broth dilution method; details: ATCC 31007, 24 h
Streptococcus pyogenes [7] = assay: Antibacterial activity against erythromycin-resistant Streptococcus pyogenes 2 clinical isolate incubated for 24 hrs by broth dilution method

Row | SMILES | MIC (Streptococcus pneumoniae [1]) [µg/mL] | MIC (Streptococcus pneumoniae [2]) [µg/mL] | MIC (Streptococcus pyogenes [3]) [µg/mL] | MIC (Staphylococcus aureus [4]) [µg/mL] | MIC (Bacillus subtilis) [µg/mL] | MIC (Staphylococcus aureus [5]) [µg/mL] | MIC (Escherichia coli) [µg/mL] | MIC (Pseudomonas aeruginosa) [µg/mL] | MIC (Staphylococcus aureus [6]) [µg/mL] | MIC (Streptococcus pyogenes [7]) [µg/mL]
1 | CO[C@]1(C)C[C@@H](C)[C@H](O)[C@H](C)CN(C)C[C@@H](Cn2cc(-c3ccc(F)cc3)nn2)OC(=O)[C@H](C)[C@@H](O[C@H]2C[C@@](C)(OC)[C@@H](O)[C@H](C)O2)[C@H](C)[C@H]1O[C@@H]1O[C@H](C)C[C@H](N(C)C)[C@H]1O | 16 (≈ 18.2 µM) | 64 (≈ 72.7 µM) | 0.25 (≈ 0.284 µM) | 128 (≈ 145 µM) | 0.5 (≈ 0.568 µM) | 0.5 (≈ 0.568 µM) | 32 (≈ 36.4 µM) | 32 (≈ 36.4 µM) | 128 (≈ 145 µM) | 64 (≈ 72.7 µM)
2 | CCc1ccc(-n2cc(COC[C@H]3CN(C)C[C@@H](C)[C@@H](O)[C@H](C)C[C@@](C)(OC)[C@H](O[C@@H]4O[C@H](C)C[C@H](N(C)C)[C@H]4O)[C@@H](C)[C@H](O[C@H]4C[C@@](C)(OC)[C@@H](O)[C@H](C)O4)[C@@H](C)C(=O)O3)nn2)cc1 | 32 (≈ 34.8 µM) | 128 (≈ 139 µM) | 0.5 (≈ 0.543 µM) | 128 (≈ 139 µM) | ≤ 0.25 | 0.5 (≈ 0.543 µM) | 64 (≈ 69.6 µM) | 16 (≈ 17.4 µM) | 128 (≈ 139 µM) | 64 (≈ 69.6 µM)
3 | CO[C@]1(C)C[C@@H](C)[C@H](O)[C@H](C)CN(C)C[C@H](COCc2cn(-c3ccc(C(C)C)cc3)nn2)OC(=O)[C@H](C)[C@@H](O[C@H]2C[C@@](C)(OC)[C@@H](O)[C@H](C)O2)[C@H](C)[C@H]1O[C@@H]1O[C@H](C)C[C@H](N(C)C)[C@H]1O | 32 (≈ 34.3 µM) | 64 (≈ 68.5 µM) | 1 (≈ 1.07 µM) | 64 (≈ 68.5 µM) | 0.5 (≈ 0.535 µM) | 1 (≈ 1.07 µM) | 64 (≈ 68.5 µM) | 16 (≈ 17.1 µM) | 128 (≈ 137 µM) | 32 (≈ 34.3 µM)
4 | CO[C@]1(C)C[C@@H](C)[C@H](O)[C@H](C)CN(C)C[C@@H](Cn2cc(-c3ccc(Cl)cc3)nn2)OC(=O)[C@H](C)[C@@H](O[C@H]2C[C@@](C)(OC)[C@@H](O)[C@H](C)O2)[C@H](C)[C@H]1O[C@@H]1O[C@H](C)C[C@H](N(C)C)[C@H]1O | 64 (≈ 71.4 µM) | 64 (≈ 71.4 µM) | 2 (≈ 2.23 µM) | 64 (≈ 71.4 µM) | 16 (≈ 17.8 µM) | 8 (≈ 8.92 µM) | 128 (≈ 143 µM) | > 128 | 64 (≈ 71.4 µM) | 32 (≈ 35.7 µM)
5 | CO[C@]1(C)C[C@@H](C)[C@H](O)[C@H](C)CN(C)[C@H](Cn2cc(-c3ccc(Cl)cc3)nn2)COC(=O)[C@H](C)[C@@H](O[C@H]2C[C@@](C)(OC)[C@@H](O)[C@H](C)O2)[C@H](C)[C@H]1O[C@@H]1O[C@H](C)C[C@H](N(C)C)[C@H]1O | 64 (≈ 71.4 µM) | 64 (≈ 71.4 µM) | 8 (≈ 8.92 µM) | 64 (≈ 71.4 µM) | 8 (≈ 8.92 µM) | 8 (≈ 8.92 µM) | 128 (≈ 143 µM) | > 128 | 64 (≈ 71.4 µM) | 32 (≈ 35.7 µM)
6 | CO[C@]1(C)C[C@@H](C)[C@H](O)[C@H](C)CN(C)[C@@H](Cn2cc(-c3ccccc3)nn2)COC(=O)[C@H](C)[C@@H](O[C@H]2C[C@@](C)(OC)[C@@H](O)[C@H](C)O2)[C@H](C)[C@H]1O[C@@H]1O[C@H](C)C[C@H](N(C)C)[C@H]1O | 128 (≈ 148 µM) | 256 (≈ 297 µM) | 2 (≈ 2.32 µM) | 256 (≈ 297 µM) | 16 (≈ 18.6 µM) | 32 (≈ 37.1 µM) | > 128 | > 128 | 256 (≈ 297 µM) | 128 (≈ 148 µM)
7 | CO[C@]1(C)C[C@@H](C)[C@H](O)[C@H](C)CN(C)C[C@@H](COCc2cn(-c3ccc(SC)cc3)nn2)OC(=O)[C@H](C)[C@@H](O[C@H]2C[C@@](C)(OC)[C@@H](O)[C@H](C)O2)[C@H](C)[C@H]1O[C@@H]1O[C@H](C)C[C@H](N(C)C)[C@H]1O | 32 (≈ 34.1 µM) | 64 (≈ 68.2 µM) | 4 (≈ 4.26 µM) | 64 (≈ 68.2 µM) | 2 (≈ 2.13 µM) | 4 (≈ 4.26 µM) | 128 (≈ 136 µM) | 128 (≈ 136 µM) | 128 (≈ 136 µM) | 32 (≈ 34.1 µM)
8 | CO[C@]1(C)C[C@@H](C)[C@H](O)[C@H](C)CN(C)C[C@H](Cn2cc(-c3ccc(F)cc3)nn2)OC(=O)[C@H](C)[C@@H](O[C@H]2C[C@@](C)(OC)[C@@H](O)[C@H](C)O2)[C@H](C)[C@H]1O[C@@H]1O[C@H](C)C[C@H](N(C)C)[C@H]1O | 256 (≈ 291 µM) | 256 (≈ 291 µM) | 0.25 (≈ 0.284 µM) | 256 (≈ 291 µM) | 2 (≈ 2.27 µM) | 2 (≈ 2.27 µM) | 32 (≈ 36.4 µM) | 64 (≈ 72.7 µM) | 256 (≈ 291 µM) | 64 (≈ 72.7 µM)
9 | CO[C@]1(C)C[C@@H](C)[C@H](O)[C@H](C)CN(C)C[C@H](Cn2cc(-c3ccc(Cl)cc3)nn2)OC(=O)[C@H](C)[C@@H](O[C@H]2C[C@@](C)(OC)[C@@H](O)[C@H](C)O2)[C@H](C)[C@H]1O[C@@H]1O[C@H](C)C[C@H](N(C)C)[C@H]1O | 128 (≈ 143 µM) | 128 (≈ 143 µM) | 0.12 (≈ 0.134 µM) | 128 (≈ 143 µM) | 1 (≈ 1.12 µM) | 2 (≈ 2.23 µM) | 32 (≈ 35.7 µM) | 64 (≈ 71.4 µM) | 128 (≈ 143 µM) | 64 (≈ 71.4 µM)
10 | CO[C@]1(C)C[C@@H](C)[C@H](O)[C@H](C)CN(C)C[C@@H](COCc2cn(-c3ccccc3)nn2)OC(=O)[C@H](C)[C@@H](O[C@H]2C[C@@](C)(OC)[C@@H](O)[C@H](C)O2)[C@H](C)[C@H]1O[C@@H]1O[C@H](C)C[C@H](N(C)C)[C@H]1O | 64 (≈ 71.7 µM) | 256 (≈ 287 µM) | 1 (≈ 1.12 µM) | 256 (≈ 287 µM) | 1 (≈ 1.12 µM) | 1 (≈ 1.12 µM) | 128 (≈ 143 µM) | 128 (≈ 143 µM) | > 256 | 64 (≈ 71.7 µM)
11 | CO[C@]1(C)C[C@@H](C)[C@H](O)[C@H](C)CN(C)[C@@H](Cn2cc(-c3ccccn3)nn2)COC(=O)[C@H](C)[C@@H](O[C@H]2C[C@@](C)(OC)[C@@H](O)[C@H](C)O2)[C@H](C)[C@H]1O[C@@H]1O[C@H](C)C[C@H](N(C)C)[C@H]1O | 256 (≈ 297 µM) | > 256 | 16 (≈ 18.5 µM) | > 256 | 32 (≈ 37.1 µM) | 64 (≈ 74.2 µM) | > 128 | > 128 | > 256 | 256 (≈ 297 µM)
12 | CO[C@]1(C)C[C@@H](C)[C@H](O)[C@H](C)CN(C)C[C@@H](Cn2cc(-c3ccccn3)nn2)OC(=O)[C@H](C)[C@@H](O[C@H]2C[C@@](C)(OC)[C@@H](O)[C@H](C)O2)[C@H](C)[C@H]1O[C@@H]1O[C@H](C)C[C@H](N(C)C)[C@H]1O | 128 (≈ 148 µM) | 128 (≈ 148 µM) | 1 (≈ 1.16 µM) | > 256 | 4 (≈ 4.63 µM) | 2 (≈ 2.32 µM) | 128 (≈ 148 µM) | 64 (≈ 74.2 µM) | > 256 | 128 (≈ 148 µM)
13 | COc1ccc(-c2cn(C[C@@H]3CN(C)C[C@@H](C)[C@@H](O)[C@H](C)C[C@@](C)(OC)[C@H](O[C@@H]4O[C@H](C)C[C@H](N(C)C)[C@H]4O)[C@@H](C)[C@H](O[C@H]4C[C@@](C)(OC)[C@@H](O)[C@H](C)O4)[C@@H](C)C(=O)O3)nn2)cc1 | 128 (≈ 143 µM) | 256 (≈ 287 µM) | 4 (≈ 4.48 µM) | 256 (≈ 287 µM) | 64 (≈ 71.7 µM) | 32 (≈ 35.9 µM) | > 128 | > 128 | 256 (≈ 287 µM) | 64 (≈ 71.7 µM)
14 | CCCCc1ccc(-c2cn(C[C@@H]3COC(=O)[C@H](C)[C@@H](O[C@H]4C[C@@](C)(OC)[C@@H](O)[C@H](C)O4)[C@H](C)[C@@H](O[C@@H]4O[C@H](C)C[C@H](N(C)C)[C@H]4O)[C@](C)(OC)C[C@@H](C)[C@H](O)[C@H](C)CN3C)nn2)cc1 | 64 (≈ 69.7 µM) | 64 (≈ 69.7 µM) | 16 (≈ 17.4 µM) | 128 (≈ 139 µM) | 32 (≈ 34.8 µM) | 128 (≈ 139 µM) | 128 (≈ 139 µM) | > 128 | 64 (≈ 69.7 µM) | 16 (≈ 17.4 µM)
